We go through four compounds from ChEMBL document CHEMBL1142225, “Inhibiting HIV-1 integrase by shifting its oligomerization equilibrium” (Proc Natl Acad Sci U S A, 2007).

Series [1] deals with Human immunodeficiency virus 1. Nature of the series: Inhibition of HIV1 in sup T1 cells assessed as total reverse transcribed viral DNA at 2 uM by PCR. Type of series: functional, organism-based. In outline: (§1)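 Sup T1 cells (RPMI 1640, 10% FCS) were pretreated 2 h with compound, then infected with HIV-1 Δenv/VSV-G (HXB2 backbone) at MOI 2 for 6 h. Total viral DNA was detected by Gag-specific PCR on 10 ng DNA with 3.5 mM MgCl2 and 29 cycles.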

The target of series [2] is Human immunodeficiency virus type 1 integrase (Human immunodeficiency virus 1) (UniProt Q7ZJM1). Nature of the series: Inhibition of HIV1 integrase 3'-end processing activity.
Chain of Human immunodeficiency virus type 1 integrase (Human immunodeficiency virus 1) (Q7ZJM1 as listed by the source): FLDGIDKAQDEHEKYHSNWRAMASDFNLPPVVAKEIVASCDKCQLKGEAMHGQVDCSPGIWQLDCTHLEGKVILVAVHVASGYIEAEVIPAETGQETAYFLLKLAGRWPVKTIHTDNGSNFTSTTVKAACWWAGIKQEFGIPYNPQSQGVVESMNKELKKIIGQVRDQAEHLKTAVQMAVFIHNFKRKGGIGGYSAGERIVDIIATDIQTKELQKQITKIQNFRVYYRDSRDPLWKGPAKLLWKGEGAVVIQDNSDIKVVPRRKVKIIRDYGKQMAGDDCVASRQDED
Series [3] has as its system Human immunodeficiency virus 1. Description: Inhibition of HIV1 genome integration assessed as integrated viral DNA level at 2.5 uM by RT-PCR method. Type of series: functional. In outline:
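Integrated proviral DNA in infected cells was measured by nested real-time PCR. The second round used SYBR green with 300 nM primers and 50 cycles (95°C 15 s, 60°C 60 s). Quantification used a standard curve from full-length HIV-1 HXB2 plasmid (5 ng–0.25 fg). Samples were run in quadruplicate. Results are expressed as percentage of integrated viral DNA.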

For series [4], the target named is Human immunodeficiency virus type 1 integrase (Human immunodeficiency virus 1) (UniProt Q7ZJM1). Description: Inhibition of HIV1 integrase strand transfer activity in presence of LTR DNA template.
In series [5] the test system is Human immunodeficiency virus 1. Nature of the series: Inhibition of HIV1 Tat-mediated HIV1 reporter gene expression in human TZM-bl HeLa MAGI cells. Type of series: functional, organism-based. In outline:
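TZM-bl (HeLa MAGI) cells carrying a Tat/TAR-driven β-galactosidase reporter were grown in DMEM with 10% FCS, seeded at 10 × 10^3 cells per well, and infected with HIV-1 at equal MOI. Read-out was reporter expression by MAGI assay.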

Series [6] deals with Human immunodeficiency virus type 1 integrase (Human immunodeficiency virus 1) (UniProt Q7ZJM1). Nature of the series: Inhibition of HIV1 integrase 3'-end processing activity at 21 uM.
Series [7] has as its system Human immunodeficiency virus 1. Description: Effect on HIV1 replication in sup T1 cells assessed as total reverse transcribed viral DNA level at 12.5 uM by PCR. It counts as functional, organism-based. In outline: as §1
Series [8] concerns HeLa. Description: Toxicity against human HeLa cells by MTT method. Type of series: cell-based.
Series [9] deals with Human immunodeficiency virus type 1 integrase (Human immunodeficiency virus 1) (UniProt Q7ZJM1). Nature of the series: Inhibition of HIV1 integrase binding to LTR DNA by fluorescence anisotrophy. In outline:
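Competition anisotropy at 10°C in 20 mM Tris pH 7.4/185 mM NaCl. LEDGF/p75 peptide (500 nM) was preincubated 0.5 h with His-tagged IN (4 μM), then titrated into fluorescein-labeled 36-mer HIV-1 LTR DNA (10 nM). Excitation 480 nm, emission 530 nm.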

In series [10] the test system is Human immunodeficiency virus 1. Description: Inhibition of HIV1 replication in human H9 cells assessed as reduction of p24 protein level after 10 days. Type of series: functional, organism-based. In outline: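 H9 T-lymphoid cells were preincubated 2 h with compound, then infected with wild-type HIV-1 HXB2 at MOI 0.1 (1 h adsorption at 37°C, then washed). Cells were cultured 10 days, and p24 released into the medium was measured by capture assay.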

Series [11] has as its target Human immunodeficiency virus type 1 integrase (Human immunodeficiency virus 1, UniProt Q7ZJM1). Nature of the series: Binding affinity to HIV1 integrase tetrameric form by fluorescence anisotrophy. In outline: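 Fluorescence anisotropy at 10°C in 20 mM Tris pH 7.4/185 mM NaCl (ionic strength 190 mM). His-tagged IN was titrated into fluorescein-labeled LEDGF/p75 peptide (0.05–0.1 μM) in 20 aliquots at 1-min intervals. Excitation was 480 nm and emission 530 nm. Kd was obtained from a Hill-equation fit.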

Calls of active or inactive are those of the source. The calls are words filed in the database; no cut-off is given here.

Chain of Human immunodeficiency virus type 1 integrase (Q7ZJM1 whole entry): as the sequence (Q7ZJM1 as listed by the source) above

For `Cc1cn([C@H]2C[C@H](N=[N+]=[N-])[C@@H](CO)O2)c(=O)[nH]c1=O`, the result in [1] was Active.
With H-WKKIRRFVSQVIM-OH, the outcome in series [2], in [4], in [6] and in series [10] was Active. Besides, the inhibition at 2.5 µM in [3] is > 90%. For the same compound, the Activity entry in series [5] was “Dose-dependent effect”; in series [8], “Non-toxic”; in series [9], 6. Further, in series [7], the outcome was inactive. This compound registered a Kd in [11] of 12 µM.
H-WIHAEIKNSLKIDNLDVNRCIEALD-OH: the fold inhibition in series [9] came to 3 fold. In [11], the Kd came to 4.4 µM.
In the case of H-WNSLKIDNLDV-OH, the outcome in series [2] and in series [10] was Active. The inhibition at 2.5 µM in series [3] is > 90%. Besides, the values for the Activity entry in [5] and in [8] were “Dose-dependent effect” and “Non-toxic”, respectively. In addition, in [7], the outcome was inactive. The same compound gave a fold inhibition in series [9] of 3 fold. The compound further yielded a Kd in [11] of 3.7 µM.
